Results on 21 compounds are retold here after ChEMBL document CHEMBL1149785, “Synthesis and biological evaluation of helicid analogues as novel acetylcholinesterase inhibitors” (Eur J Med Chem, 2008).

Activity calls are given as the source filed them. The calls are words filed in the database; no cut-off is given here.

The target of assay [1] is Acetylcholinesterase (Electrophorus electricus, UniProt O42275). The assay is described as follows: Inhibition of Electrophorus electricus AChE by Ellman's method. A general note: DTNB colorimetry detects thiols as they appear.
The target of assay [2] is Cholinesterase (Equus caballus, UniProt P81908). Description: Inhibition of horse serum BuChE by Ellman's method.
The target in assay [3] is Cholinesterase (Equus caballus) (UniProt P81908). The assay is described as follows: Inhibition of horse serum BuChE upto 500 uM by Ellman's method. The method in brief: (§1)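 Modified Ellman assay with acetylthiocholine (AChE) or butyrylthiocholine (BuChE) as substrate, from 0.075 M stock solutions, and DTNB from a 0.01 M stock, in phosphate buffer. Enzyme, DTNB and test compound were pre-incubated for 15 min at 37 °C, then substrate was added. Absorbance was read at 412 nm for 1 min. Five concentrations, normally 10^-4 to 10^-9 M, each in triplicate.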

Assay [4] concerns the target Acetylcholinesterase (Electrophorus electricus) (UniProt O42275). The assay is described as follows: Inhibition of Electrophorus electricus AChE upto 500 uM by Ellman's method. The method, boiled down:
as §1

In assay [5] the target is 4-aminobutyrate aminotransferase, mitochondrial (Homo sapiens, UniProt P80404). The assay is described as follows: Inhibition of GABA transaminase.
Sequence of 4-aminobutyrate aminotransferase, mitochondrial (P80404 whole entry): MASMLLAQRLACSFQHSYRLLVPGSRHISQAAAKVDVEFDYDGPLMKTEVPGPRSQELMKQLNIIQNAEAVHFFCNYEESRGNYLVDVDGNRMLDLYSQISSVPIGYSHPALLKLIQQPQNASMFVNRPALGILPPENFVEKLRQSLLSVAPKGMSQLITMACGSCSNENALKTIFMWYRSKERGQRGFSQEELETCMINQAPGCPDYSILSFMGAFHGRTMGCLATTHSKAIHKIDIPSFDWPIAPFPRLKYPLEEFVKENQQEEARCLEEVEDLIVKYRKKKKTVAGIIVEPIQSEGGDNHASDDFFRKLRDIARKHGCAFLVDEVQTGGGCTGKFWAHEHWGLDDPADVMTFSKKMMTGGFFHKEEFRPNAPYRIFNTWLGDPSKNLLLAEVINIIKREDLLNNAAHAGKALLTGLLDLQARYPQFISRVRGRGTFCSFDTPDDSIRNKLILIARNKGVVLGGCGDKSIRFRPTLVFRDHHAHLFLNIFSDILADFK

Sequence of Cholinesterase (Equus caballus) (P81908 whole entry): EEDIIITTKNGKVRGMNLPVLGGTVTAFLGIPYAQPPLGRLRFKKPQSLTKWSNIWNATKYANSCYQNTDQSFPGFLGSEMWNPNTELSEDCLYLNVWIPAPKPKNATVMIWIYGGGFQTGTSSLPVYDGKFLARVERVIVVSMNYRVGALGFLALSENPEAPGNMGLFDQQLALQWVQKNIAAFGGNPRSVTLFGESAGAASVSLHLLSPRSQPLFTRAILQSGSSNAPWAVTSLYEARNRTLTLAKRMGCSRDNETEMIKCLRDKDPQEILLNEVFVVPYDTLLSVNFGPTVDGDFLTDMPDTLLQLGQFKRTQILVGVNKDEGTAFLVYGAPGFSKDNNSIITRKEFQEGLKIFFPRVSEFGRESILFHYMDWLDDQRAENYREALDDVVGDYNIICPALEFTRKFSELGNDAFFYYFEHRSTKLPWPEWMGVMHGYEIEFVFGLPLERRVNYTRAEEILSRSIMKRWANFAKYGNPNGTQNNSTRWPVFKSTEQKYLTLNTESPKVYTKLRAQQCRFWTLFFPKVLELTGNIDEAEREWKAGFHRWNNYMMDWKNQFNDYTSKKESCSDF
Sequence of Cholinesterase (P81908 whole entry): as above
Sequence of Acetylcholinesterase (O42275 whole entry): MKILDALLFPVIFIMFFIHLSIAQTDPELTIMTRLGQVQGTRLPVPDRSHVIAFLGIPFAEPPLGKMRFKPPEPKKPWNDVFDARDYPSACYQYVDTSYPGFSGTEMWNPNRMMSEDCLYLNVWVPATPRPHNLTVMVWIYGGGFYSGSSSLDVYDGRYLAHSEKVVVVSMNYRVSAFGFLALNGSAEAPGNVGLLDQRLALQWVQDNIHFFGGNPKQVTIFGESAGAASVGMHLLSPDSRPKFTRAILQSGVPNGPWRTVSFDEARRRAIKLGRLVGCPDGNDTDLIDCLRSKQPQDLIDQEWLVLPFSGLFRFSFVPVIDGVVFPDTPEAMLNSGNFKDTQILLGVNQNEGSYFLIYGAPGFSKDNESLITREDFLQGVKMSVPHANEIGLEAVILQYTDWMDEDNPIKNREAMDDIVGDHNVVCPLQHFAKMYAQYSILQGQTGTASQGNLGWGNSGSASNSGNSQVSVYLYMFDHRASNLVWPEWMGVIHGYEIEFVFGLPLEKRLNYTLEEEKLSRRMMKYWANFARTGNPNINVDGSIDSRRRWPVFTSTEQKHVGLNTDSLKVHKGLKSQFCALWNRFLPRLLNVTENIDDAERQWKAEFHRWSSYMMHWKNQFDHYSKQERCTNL
Sequence of Acetylcholinesterase (Electrophorus electricus) (O42275 24-633 limits assumed): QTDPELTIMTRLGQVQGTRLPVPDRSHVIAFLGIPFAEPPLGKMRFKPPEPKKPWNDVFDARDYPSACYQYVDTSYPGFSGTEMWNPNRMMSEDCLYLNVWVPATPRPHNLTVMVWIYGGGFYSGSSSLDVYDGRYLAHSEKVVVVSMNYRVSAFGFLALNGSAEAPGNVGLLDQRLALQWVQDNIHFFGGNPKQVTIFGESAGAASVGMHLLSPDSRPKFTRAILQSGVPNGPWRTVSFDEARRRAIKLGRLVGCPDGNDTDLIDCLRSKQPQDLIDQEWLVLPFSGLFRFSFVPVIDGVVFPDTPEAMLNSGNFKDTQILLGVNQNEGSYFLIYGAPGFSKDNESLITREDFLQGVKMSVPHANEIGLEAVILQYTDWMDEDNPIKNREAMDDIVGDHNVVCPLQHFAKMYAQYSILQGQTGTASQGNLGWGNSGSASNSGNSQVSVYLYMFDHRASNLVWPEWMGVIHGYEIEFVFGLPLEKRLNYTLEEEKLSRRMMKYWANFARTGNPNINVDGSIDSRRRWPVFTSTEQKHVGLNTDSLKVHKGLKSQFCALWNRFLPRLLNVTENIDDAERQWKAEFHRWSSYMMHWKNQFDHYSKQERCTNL

By IC50 is commonly meant the point on the concentration scale where inhibition reaches its midpoint. A high value points to a need for much substance. Consider `CO/N=C\c1ccc(O[C@@H]2OC[C@@H](OC(=O)c3ccccc3)[C@@H](OC(=O)c3ccccc3)[C@H]2OC(=O)c2ccccc2)cc1`, for which the results for the half-inhibitory concentration (IC50) in assay [1] and in assay [2] were 3.08 µM and 45.8 µM, respectively.

In the case of `NC(=S)N/N=C/c1ccc(O[C@@H]2OC[C@@H](OC(=O)c3ccccc3)[C@@H](OC(=O)c3ccccc3)[C@H]2OC(=O)c2ccccc2)cc1`, the results for the half-maximal inhibitory concentration (IC50) in assay [1] and in assay [2] were 46.4 µM and 71.8 µM, respectively.

As to `OC[C@H]1O[C@@H](Oc2ccc(/C=N/O)cc2)[C@H](O)[C@@H](O)[C@@H]1O`, the outcome in assay [3] was inactive.

`CC(=O)OC[C@H]1O[C@@H](Oc2ccc(C=O)cc2)[C@H](OC(C)=O)[C@@H](OC(C)=O)[C@@H]1OC(C)=O` had an IC50 in assay [1] of 1.5 µM. Moreover, in assay [3], the outcome was inactive.

The term Ki denotes the dissociation constant of the complex between target and ligand, obtained from inhibition or displacement. A lower Ki goes with higher affinity. As to `O=Cc1ccc(O[C@@H]2O[C@H](CO)[C@@H](O)[C@H](O)[C@H]2O)cc1`, in assay [1], the half-inhibitory concentration (IC50) is 0.45 µM and the Ki turned out to be 730 nM. Moreover, the outcome in assay [3] was inactive.

Turning to `O=Cc1ccc(O[C@@H]2O[C@H](CO)[C@@H](O)[C@@H](O)[C@H]2O)cc1`, the outcome in assay [4] and in assay [3] was inactive.

For `CC(=O)OC[C@H]1O[C@@H](O[C@H]2[C@H](OC(C)=O)[C@@H](OC(C)=O)[C@H](Oc3ccc(C=O)cc3)O[C@@H]2COC(C)=O)[C@H](OC(C)=O)[C@@H](OC(C)=O)[C@H]1OC(C)=O`, the outcome in assay [4] and in assay [3] was inactive.

In turn, `CC(=O)OC[C@H]1O[C@@H](Oc2ccc(/C=N/NC(N)=S)cc2)[C@H](OC(C)=O)[C@@H](OC(C)=O)[C@@H]1OC(C)=O` came in with an IC50 in assay [1] of 21.5 µM. The result in assay [3] was inactive.

With `CC(=O)OC[C@H]1O[C@@H](Oc2ccc(C=O)cc2)[C@H](OC(C)=O)[C@@H](OC(C)=O)[C@H]1OC(C)=O`, the IC50 in assay [1] turned out to be 45.4 µM. Besides, the result in assay [3] was inactive.

Compound `CC(=O)OC[C@H]1O[C@@H](Oc2ccc(/C=N/NC(N)=O)cc2)[C@H](OC(C)=O)[C@@H](OC(C)=O)[C@@H]1OC(C)=O` had a half-inhibitory concentration (IC50) in assay [1] of 143 µM. Besides, the outcome in assay [3] was inactive.

As for `O=Cc1ccc(O[C@@H]2OC[C@@H](OC(=O)c3ccccc3)[C@H](OC(=O)c3ccccc3)[C@H]2OC(=O)c2ccccc2)cc1`, in assay [1], the half-inhibitory concentration (IC50) came to 35 µM. Besides, the outcome in assay [3] was inactive.

Take `CC(=O)OC[C@H]1O[C@@H](Oc2ccc(/C=N/O)cc2)[C@H](OC(C)=O)[C@@H](OC(C)=O)[C@@H]1OC(C)=O`: the result in assay [3] was inactive.

For `NC(=O)N/N=C/c1ccc(O[C@@H]2OC[C@@H](OC(=O)c3ccccc3)[C@@H](OC(=O)c3ccccc3)[C@H]2OC(=O)c2ccccc2)cc1`, the IC50 in assay [1] amounted to 7.07 µM; in assay [2], 48.7 µM.

Take `NC(=S)N/N=C/c1ccc(O[C@@H]2O[C@H](CO)[C@@H](O)[C@H](O)[C@H]2O)cc1`: the IC50 in assay [1] turned out to be 22.9 µM. The result in assay [3] was inactive.

In the case of `CO/N=C\c1ccc(O[C@@H]2O[C@H](COC(C)=O)[C@@H](OC(C)=O)[C@H](OC(C)=O)[C@H]2OC(C)=O)cc1`, inhibition in assay [1] was half-maximal at 15.1 µM (IC50). Moreover, the result in assay [3] was inactive.

Turning to `CC(=O)OC[C@H]1O[C@@H](Oc2ccc(C=O)cc2)[C@H](OC(C)=O)[C@H](OC(C)=O)[C@@H]1OC(C)=O`, the result in assay [4] and in assay [3] was inactive.

For `O=Cc1ccc(O[C@@H]2OC[C@@H](OC(=O)c3ccccc3)[C@@H](OC(=O)c3ccccc3)[C@H]2OC(=O)c2ccccc2)cc1`, the values for the 50% inhibitory concentration (IC50) in assay [1] and in assay [2] were 14 µM and 64.3 µM, respectively.

For `CO/N=C\c1ccc(O[C@@H]2O[C@H](CO)[C@@H](O)[C@H](O)[C@H]2O)cc1`, in assay [1], the half-maximal inhibitory concentration (IC50) turned out to be 0.49 µM and the Ki was 130 nM. The result in assay [3] was inactive.

For the compound `O=Cc1ccc(O[C@@H]2OC[C@@H](O)[C@@H](O)[C@H]2O)cc1`, in assay [1], half-maximal inhibition (IC50) required 0.2 µM and affinity was put at a Ki of 510 nM. Besides, the outcome in assay [3] was inactive.

In assay [1], `NC(=O)N/N=C/c1ccc(O[C@@H]2O[C@H](CO)[C@@H](O)[C@H](O)[C@H]2O)cc1` had a half-inhibitory concentration (IC50) of 121 µM. The result in assay [3] was inactive.

In assay [5], `O=Cc1ccc(O)cc1` [4-HYDROXYBENZALDEHYDE] gave a half-maximal inhibitory concentration (IC50) of 33.6 µM.
